Screening results: PubChem BioAssay, several laboratories
A selection: hits, their analogues and other compounds. The true share with any hit is near 1.6%.
Tn6 DDE FP = DD(E)-Tn6 binding inhibition, primary FP screen. Fibrin DD(E) TRITC-Tn6 fluorescence polarization displacement. inhibition, % at 8.3 µM. 0.21% of 370,000 active. P02675;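 active = inhibition above a per-campaign cutoff: mean of compounds within control limits plus 3 SD, cut at about 15% in these data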;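 note: 0% = median of all compound wells on the plate and 100% = blocking peptide control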
Target sequence (P02675 whole entry, looked up): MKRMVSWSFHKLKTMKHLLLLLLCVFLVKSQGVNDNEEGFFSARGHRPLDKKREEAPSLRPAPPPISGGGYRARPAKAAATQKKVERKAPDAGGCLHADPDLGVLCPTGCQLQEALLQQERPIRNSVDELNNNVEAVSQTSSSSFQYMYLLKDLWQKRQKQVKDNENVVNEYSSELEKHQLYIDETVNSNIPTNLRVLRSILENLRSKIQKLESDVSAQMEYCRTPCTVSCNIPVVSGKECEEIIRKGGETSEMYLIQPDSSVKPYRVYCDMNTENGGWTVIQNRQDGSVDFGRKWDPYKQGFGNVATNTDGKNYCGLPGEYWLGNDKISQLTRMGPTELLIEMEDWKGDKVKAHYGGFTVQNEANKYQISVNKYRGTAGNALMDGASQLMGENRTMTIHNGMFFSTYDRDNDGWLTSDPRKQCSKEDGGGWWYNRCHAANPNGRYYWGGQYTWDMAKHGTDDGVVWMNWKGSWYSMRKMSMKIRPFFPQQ
ADAM10 inh = ADAM10 inhibition, QFRET primary screen. O14672. recombinant ADAM10, EDANS/DABCYL FRET peptide cleavage, 3 h. inhibition, % at 7 µM. 0.62% of 370,000 active;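 active = inhibition above a per-campaign cutoff equal to the mean of compounds falling between control-based bounds plus 3 SD, cut at about 20% in these data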;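 note: 0% = DMSO wells while the 100% control is not disclosed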
MT1-MMP act inh = MT1-MMP (human) activation inhibition; HT1080 RFP-PRO-GFP cells, GFP/RFP ratio fluorescence, overnight; percent of plate control window, DMSO zero; 0.061% of 360,000 active; GFP/RFP ratio change, % at 20 µM; AID 651647;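 active = GFP/RFP ratio change of at least 30% with cell ATP level not reduced by more than half and red fluorescence within 50% of control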
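Compound: 20 µM single dose, 1% DMSO / System: HT1080 RFP-PRO-GFP cells / Controls: DMSO and RFP-L50D-GFP cell wells / Read-out basis: GFP/RFP fluorescence ratio / Schedule: overnight compound exposure at 37 °C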
ADAM17 inh = inhibitors of human ADAM17; recombinant ADAM17, EDANS/DABCYL FRET peptide cleavage; inhibition, % at 6.95 µM; 0.83% of 370,000 active; AID 720648;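 active = inhibition above the mean of compounds lying between control limits plus 3 SD, set per campaign, cut at about 8.5% in these data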;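 note: 0% = DMSO-only wells as the low control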
Tn7 DDE FP = inhibitors of Tn7 peptide binding to human fibrin DD(E) | 0.13% of 370,000 active | FP displacement of FITC-Tn7 peptide from fibrin DD(E); 0% = median of compound wells per plate | AID 720508 | inhibition, % at 8.3 µM;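 active = inhibition above the mean of compounds falling within the control limits plus 3 SD of them, cut at about 14% in these data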;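 note: 0% = plate median of compound wells and 100% = 10 µM Aha-Tn7 peptide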
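assay system = human clot-derived fibrin DD(E) complex | quantity = Fibrin-DD(E) at 2 µM final | timing = 10 min preincubation, 3 h with tracer, room temperature | signal = fluorescence polarization | measure = percent inhibition | benchmarks = high control wells with 10 µM unlabelled Aha-Tn7 peptide (full inhibition) | replicates = singlicate testing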
MT1-MMP act val = MT1-MMP (human) activation inhibition, single-concentration validation; shares compounds with MT1-MMP act inh; HT1080 RFP-PRO-GFP cells, GFP and RFP fluorescence ratio, overnight; inhibition, % at 20 µM; 10% of 200 active;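 active = inhibition of at least 50% in the primary cell screen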
DDE Tn7 confirm = confirmation of inhibitors of Tn7 binding to human fibrin DD(E); shares compounds with Tn7 DDE FP; FP displacement of TRITC-Tn7 peptide from DD(E); 0% set at plate's compound-well median; inhibition, % at 8.3 µM; 5% of 460 active; AID 720628;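 active = inhibition above the campaign cutoff, the mean of compounds within control limits plus 3 SD, cut at about 14% in these data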;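 note: 100% = median FP of high control wells holding Aha-Tn7 inhibitor peptide; displacers lower polarization since freed probe rises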
Tn7 DDE ctr = DD(E)-Tn7 binding inhibition, counter-screen; inhibition, % at 8.3 µM; fibrin DD(E), TRITC-Tn7 probe displacement, fluorescence polarization; 3% of 460 active; shares compounds with Tn7 DDE FP; AID 720633;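 active = inhibition above the cutoff, the mean of compounds lying between the control bounds plus 3 SD of those compounds, cut at about 17% in these data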;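 note: 0% = median of compound sample wells and 100% = excess unlabeled Aha-Tn7 peptide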
DDE Tn6 FP ctr = counter-screen for inhibitors of Tn6 peptide binding to fibrin DD(E). shares compounds with Tn6 DDE FP. TRITC-Tn6 fluorescence polarization displacement; 0% = median of compound wells, not DMSO. inhibition, % at 8.3 µM. 2% of 680 active;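 active = inhibition above the mean of test compounds lying between the control limits plus 3 SD of those, cut at about 14% in these data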;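 note: 0% = median of compound wells and 100% = wells with Aha-Tn7 blocking peptide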
Tn6 DDE conf = DD(E)-Tn6 binding inhibition, FP confirmation. shares compounds with Tn6 DDE FP. FP displacement of TRITC-Tn6 peptide from DD(E); 0% = per-plate median of test wells. inhibition, % at 8.3 µM. AID 720631. 10% of 680 active;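 active = inhibition above the mean of compounds lying within the control limits plus 3 SD, cut at about 16% in these data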;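 note: 100% = high control wells holding a competing inhibitor peptide at 10 µM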
An asterisk follows results filed as active; i = inactive; . = no result given; + = active, no number.

SMILES	Tn6 DDE FP	ADAM10 inh	MT1-MMP act inh	ADAM17 inh	Tn7 DDE FP	others
COP(=O)(OC)OC=C(Cl)Cl	-4.9	-21.6	.	0.5	-4.7
CC[n+]1c(/C=C/C=C/c2ccc(N(C)C)cc2)sc2ccccc21	72.8*	5.2	84.1	-1.0	-2.4
CC[n+]1c(-c2ccccc2)c2cc(N)ccc2c2ccc(N)cc21	55.9*	-15.4	65.1	-2.7	6.2
COC(=O)C1=C(c2cc3ccccc3s2)C[C@@H]2CC[C@H]1N2C(=O)NCCS(C)=O (stereo partly specified)	-0.4	-1.0	-4.0	-4.8	-0.8
COc1cc2c(cc1OC)C1C(=O)c3ccc4c(c3OC1CO2)CC(C(C)C)O4 (stereo unspecified)	5.7	-10.9	2.7	-4.1	4.2
CC(C)OC(=O)c1c(N)n(CC2CCCO2)c2nc3ccccc3nc12 (stereo unspecified)	-2.3	i	36.8*	i	0.6	MT1-MMP act val=2.1
O=C(CNC(=O)OCc1ccccc1)NC(Cc1ccccc1)P(=O)(Oc1ccccc1)Oc1ccccc1 (stereo unspecified)	-1.0	11.7	.	4.5	-2.0
COC(=O)C1=C(c2ccc(OC(F)(F)F)cc2)C[C@@H]2CC[C@H]1N2C(=O)NCCNC(C)=O	3.7	2.7	-0.9	3.0	-0.2
Brc1csc(N2CCNCC2)n1	3.6	-8.3	.	-7.2	5.5
COC(=O)C1C(c2ccc(F)cc2)CC2CCC1N2C (stereo unspecified)	-2.5	-6.8	.	-1.8	-1.0
COc1cc2c(cc1OC)-c1c(OC)c(OC)cc3c1C(C2)N(C)CC3 (stereo unspecified)	-9.5	-50.9	9.3	-13.4	1.5
COc1ccc2[nH]cc(CCNCc3cccnc3)c2c1	-9.4	-1.9	2.2	-4.0	-0.6
COC(=O)C1=C(c2c(C)noc2C)C[C@@H]2CC[C@H]1N2C(=O)NCCNC(C)=O	2.9	-0.2	2.0	-1.8	-4.4
CC[n+]1c(/C=C/N(C)c2ccccc2)sc2ccc(Cl)cc21	12.8	-0.6	51.5*	1.2	3.2	MT1-MMP act val=46.7
O=C(O)c1cccc2c1NC(C(=O)O)C1CC(Sc3ccccc3[N+](=O)[O-])C(Cl)C21 (stereo unspecified)	-3.2	3.5	38.2*	-1.3	-1.8	MT1-MMP act val=-0.5
COc1ccc2[nH]c(C)c(CCNCc3cccnc3)c2c1	6.2	-54.6	-4.0	-22.8	18.4*	DDE Tn7 confirm=6.4;Tn7 DDE ctr=-3.3
CCCCOc1nc2ccccc2c(=O)n1-c1ccccc1	4.3	13.3	-2.2	-1.1	15.3*	DDE Tn7 confirm=6.3;Tn7 DDE ctr=-3.5
COC(=O)C1=C(c2ccc(OC(F)(F)F)cc2)C[C@@H]2CC[C@H]1N2C(=O)NCCc1ccccc1	1.9	1.9	31.3*	1.6	-1.6	MT1-MMP act val=2.1
CCCCC12CNCC(C)(CNC1)C2=O	-3.4	1.7	1.2	-7.8	17.3*	DDE Tn7 confirm=-7.5;Tn7 DDE ctr=-13.1
CCOc1ccc2nc(N=Nc3c(O)[nH]c(=S)[nH]c3=O)sc2c1	-0.9	5.4	58.5*	0.0	-4.2	MT1-MMP act val=35.4
CC1=NCCc2c1[nH]c1cc(O)ccc21	1.1	i	-50.3	i	76.4*	DDE Tn7 confirm=34.6*;Tn7 DDE ctr=-3.5
O=c1[nH]c(=S)n(C2CC2)c(O)c1C=Nc1cccc(C(F)(F)F)c1	2.2	-0.7	16.5	-6.0	14.5*	DDE Tn7 confirm=-4.8;Tn7 DDE ctr=-13.7
CC1CCCN(c2ccc(C(=O)N3CCC4(CC3)OCCO4)cc2[N+](=O)[O-])C1 (stereo unspecified)	-3.4	-0.4	-8.9	-1.2	5.7
COc1ccc2c3c([nH]c2c1)[C@H](C=C(C)C)N1C(=O)[C@@H]2CCCN2C(=O)[C@@H]1C3	1.7	-27.8	.	-5.0	-4.2
CCOC(=O)C1CCCN(c2ccc([N+](=O)[O-])c3nonc23)C1 (stereo unspecified)	+	11.7	-37.2	5.3	19.7*	DDE Tn7 confirm=-12.6;Tn7 DDE ctr=93.4*;DDE Tn6 FP ctr=-12.6;Tn6 DDE conf=93.4*
SMILES	Tn6 DDE FP	ADAM10 inh	MT1-MMP act inh	ADAM17 inh	Tn7 DDE FP	others
CC(=O)c1ccc2c(c1)C1C(Cl)C(Sc3ccccc3[N+](=O)[O-])CC1C(C(=O)O)N2 (stereo unspecified)	0.1	6.0	45.2*	1.6	-7.9
COc1ccc2nc(-c3ccc(CN4CCC(n5nnc6ccccc65)CC4)cc3)c(-c3ccccc3)nc2c1	-4.5	-190.1	.	-41.3	-0.9
CCOC(=O)[C@]12Cc3c(cc(OC)c(OC)c3OC)[C@H]1N(C)C(=O)c1cc(OC)ccc12	1.6	-9.7	-6.4	-4.5	14.6*	DDE Tn7 confirm=10.6;Tn7 DDE ctr=6.4
COc1cc2c(cc1OC)-c1c3c(cc4c1[C@@H](C2)N(C)CC4)OCO3	-3.9	-39.8	33.1*	-9.3	-7.2	MT1-MMP act val=2.4
CN(C)c1ccc(/C=C/C=C/c2sc3ccccc3[n+]2C)cc1	13.8	4.3	29.4	-1.5	-3.9
O=C1NC(=O)N(CCc2ccc(F)cc2)C(=O)/C1=C/c1cccs1	-7.7	-12.7	-4.2	-10.3	2.6
COc1ccccc1-n1c(-c2ccccc2Cl)nc2ccccc2c1=O	-1.2	-2.0	-7.4	-7.9	16.0*	DDE Tn7 confirm=7.1;Tn7 DDE ctr=8.2
CN=C1CN=C(c2ccc[nH]2)c2cc(Cl)ccc2N1	-4.1	-5.0	.	-6.4	-6.0
COc1ccc2c3c([nH]c2c1)C(C)=NCC3	-1.4	i	-18.0	i	-2.7
CC[N+](CC)(CC)CC	2.7	5.0	0.2	-2.3	6.6
COc1ccccc1-n1c(-c2ccoc2)nc2ccccc2c1=O	-2.9	8.2	6.0	4.0	3.8
O=C(NC(Cc1ccccc1)P(=O)(O)Oc1ccccc1)OCc1ccccc1 (stereo unspecified)	-3.7	-0.2	.	-0.7	-5.8
O=C(CF)NC(Nc1cccc2cccnc12)C(Cl)(Cl)Cl (stereo unspecified)	11.1	-1.1	49.5*	-4.0	3.0	MT1-MMP act val=4.1
C=CCN1C(=O)/C(=C/c2cccs2)C(=O)NC1=S	-2.2	0.2	34.8*	-0.4	2.1	MT1-MMP act val=8.0
